Among the data in ChEMBL document CHEMBL3758134, “Avertoxins A-D, Prenyl Asteltoxin Derivatives from Aspergillus versicolor Y10, an Endophytic Fungus of Huperzia serrata” (J Nat Prod, 2015) are IC50 values, retold here.

Each structure is given as a SMILES string.

The subject of one experiment is MDA-MB-231. As to the kind of experiment: Antiproliferative activity against human MDA-MB-231 cells assessed as cell viability after 72 hrs by SRB assay. It counts as functional, cell-based. The conditions noted are these: MDA-MB-231, 72 h. In short, it runs like this: (§1)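 Cells grown in DMEM with 10% FBS and exposed to compound for 72 h. Viability read by sulforhodamine B (SRB) staining.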
(In general: In SRB staining, fixed cells bind dye roughly in proportion to their protein.)

Experiment [1] can be described thus: Antiproliferative activity against human HCT116 cells assessed as cell viability after 72 hrs by SRB assay. It counts as functional, cell-based. The conditions noted are these: HCT-116, 72 h. Summed up:
as §1

Another experiment concerns HeLa. As to the kind of experiment: Antiproliferative activity against human HeLa cells assessed as cell viability after 72 hrs by SRB assay. It counts as functional, cell-based. Summed up:
as §1

A further experiment addresses Acetylcholinesterase (Homo sapiens, UniProt P22303). As to the kind of experiment: Inhibition of human acetylcholinesterase after 30 mins by microplate reader-based Ellman's method. (In Ellman's method for cholinesterases, released thiocholine reacts with DTNB.)

Sequence of Acetylcholinesterase (P22303 whole entry): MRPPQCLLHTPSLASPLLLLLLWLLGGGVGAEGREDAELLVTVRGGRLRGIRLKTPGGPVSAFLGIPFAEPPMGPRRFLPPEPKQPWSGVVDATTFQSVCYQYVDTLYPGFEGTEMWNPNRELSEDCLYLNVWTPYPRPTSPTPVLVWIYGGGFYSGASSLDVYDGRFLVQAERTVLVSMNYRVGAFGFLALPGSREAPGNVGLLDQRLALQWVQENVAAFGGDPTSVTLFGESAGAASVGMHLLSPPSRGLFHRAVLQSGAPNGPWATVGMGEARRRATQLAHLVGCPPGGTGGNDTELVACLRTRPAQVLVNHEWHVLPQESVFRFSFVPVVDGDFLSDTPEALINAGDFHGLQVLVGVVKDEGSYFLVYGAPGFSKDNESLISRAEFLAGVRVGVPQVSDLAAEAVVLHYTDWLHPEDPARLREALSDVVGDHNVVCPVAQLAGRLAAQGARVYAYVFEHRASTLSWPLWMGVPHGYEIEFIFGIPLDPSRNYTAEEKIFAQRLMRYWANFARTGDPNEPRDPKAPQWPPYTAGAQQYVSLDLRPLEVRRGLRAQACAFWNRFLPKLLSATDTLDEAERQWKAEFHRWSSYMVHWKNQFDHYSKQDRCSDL

Broadly, the IC50 is the point on the concentration scale where inhibition reaches its midpoint. Turning to `CC[C@H]1O[C@@H]2O[C@H](/C=C/C=C/C=C/c3oc(=O)cc(OC)c3C)[C@H](O)[C@]2(C)[C@@]1(C)O`, the IC50 (with MDA-MB-231; in experiment [1]; in the experiment with HeLa) was over 50 µM throughout.

In the case of `CC[C@H]1O[C@@H]2O[C@H](/C=C/C=C/C=C/c3oc(=O)cc(OC/C=C(\C)C(=O)OC)c3C)[C@H](O)[C@]2(C)[C@@]1(C)O`, the half-maximal inhibitory concentration (IC50) is 14.9 µM on Acetylcholinesterase, 35 µM in the experiment with MDA-MB-231, 9 µM in experiment [1] and over 50 µM in the experiment with HeLa.

Consider `CC[C@H]1O[C@@H]2O[C@H](/C=C/C=C/C=C/c3oc(=O)c4c(c3C)O[C@H](C)C4(C)C)[C@H](O)[C@]2(C)[C@@]1(C)O`, for which the IC50 in the experiment on MDA-MB-231 is over 50 µM; in experiment [1], 50 µM; with HeLa, 48 µM.

For the compound `CC[C@H]1O[C@@H]2O[C@H](/C=C/C=C/C=C/c3oc(=O)cc(OCC=C(C)C)c3C)[C@H](O)[C@]2(C)[C@@]1(C)O`, the IC50 in the experiment on MDA-MB-231 is 37 µM; in experiment [1], 44 µM; in the experiment with HeLa, 48 µM.

As for `COC(=O)/C(C)=C/COc1cc(=O)oc(/C=C/C=C/C=C/[C@H]2O[C@H]3O[C@H](C)[C@](C)(O)[C@@]3(C)[C@H]2O)c1C`, the values for the IC50 (in the experiment with MDA-MB-231; in experiment [1]; in the experiment with HeLa) were 28 µM, 21 µM and 11 µM, respectively.

As to `COc1cc([C@@H]2c3cc4c(cc3[C@@H](O[C@@H]3O[C@@H]5CO[C@@H](C)O[C@H]5[C@H](O)[C@H]3O)[C@H]3COC(=O)[C@H]23)OCO4)cc(OC)c1O` [ETOPOSIDE], the 50% inhibitory concentration (IC50) in the experiment with MDA-MB-231 is 4.2 µM; in experiment [1], 26.1 µM; in the experiment with HeLa, 3.2 µM.
